In ChEMBL document CHEMBL1157968, “Chemical and cytotoxic constituents from the leaves of Cinnamomum kotoense” (2006):

Tests used:
Assay type in all cases: functional
HeLa [1] = experiment: Cell cycle arrest in human HeLa cells pretreated with 10 uM pifithrin-alpha for 1 hr assessed as G2/M phase accumulation at 100 uM after 24 hrs by FACS
How it was run: (§1)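 HeLa cells pretreated for 1 h with the listed agent (10 mM GSH ethyl ester, 10 µM dexamethasone, 10 µM pifithrin, 100 µM Boc-Asp(OMe)-fmk or 5 µM cyclosporin A), then given 100 µM compound for 24 h. Cells fixed in PBS-MeOH, stained with PI/RNase and analysed by flow cytometry for DNA content. At least three experiments, one representative shown.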

HeLa [2] = experiment: Induction of apoptosis in human HeLa cells assessed as increase caspase 3/7 activities at 100 uM after 24 hrs by FACS relative to control
How it was run: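 After 3–24 h exposure at 100 µM, HeLa cells were trypsinized. 1 × 10^6 cells in DMEM were mixed 1:1 with Z-DEVD-R110 substrate reagent and incubated 1 h at 37 °C, then washed. Released R110 read per cell by flow cytometry (ex 488/em 520 nm) and expressed as fold over untreated cells. At least three runs.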

HeLa [3] = experiment: Induction of apoptosis in human HeLa cells assessed as number of cells with decreased mitochondrial membrane potential at 100 uM after 9 hrs by measuring rhodamine 123 fluorescence intensity; parameters: scale not given: the % may be the effect or the level left
How it was run: (§2)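 Cells in DMEM/10% FCS, medium renewed at 80% confluence, then 100 µM agent (0.1% DMSO final) for 1–24 h. Stained with 5 µM rhodamine 123 for 30 min in the dark, washed, trypsinized and resuspended in PBS; flow cytometry, percentage of cells with weak rhodamine 123 staining (reduced ΔΨm); at least three experiments, representative shown.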

HeLa [4] = experiment: Cell cycle arrest in human HeLa cells pretreated with 5 uM cyclosporin A for 1 hr assessed as G1 phase accumulation at 100 uM after 24 hrs by FACS; how it was run: as §1
HeLa [5] = experiment: Cell cycle arrest in human HeLa cells pretreated with 100 uM Boc-Asp(OMe)-fmk for 1 hr assessed as S phase accumulation at 100 uM after 24 hrs by FACS; how it was run: as §1
HeLa [6] = experiment: Induction of apoptosis in human HeLa cells assessed as increase p53 expression at 100 uM after 24 hrs by FACS
How it was run: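 HeLa seeded at 5 × 10^5 cells/dish 48 h before, in DMEM with 10% FCS; medium renewed at 60% confluence, then 100 µM agent (0.1% DMSO final) for 0–24 h. Pooled floating and adherent cells fixed in 1% paraformaldehyde (15 min, 4 °C), permeabilized in 70% EtOH (30 min, 4 °C), then FITC-conjugated mouse anti-p53 mAb (1 h, 37 °C), PI/RNase counterstain; flow cytometry, % p53-positive cells; ≥3 experiments.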

HeLa [7] = experiment: Cell cycle arrest in human HeLa cells assessed as subG1 phase accumulation at 25 uM after 24 hrs by FACS
How it was run: (§3)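 HeLa cells seeded 5 × 10^5 per dish 48 h ahead in DMEM with 10% FCS, then exposed to compound for 24 h (DMSO 0.1% final). Adherent and floating cells pooled, fixed in PBS-MeOH (1:2) at 4 °C for at least 18 h, and stained with PI (50 µg/mL) plus RNase A for 30 min at room temperature. Flow cytometry at 488 nm excitation, doublets gated out; phase percentages taken from DNA histograms.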

HeLa [8] = experiment: Cell cycle arrest in human HeLa cells pretreated with 10 uM pifithrin-alpha for 1 hr assessed as S phase accumulation at 100 uM after 24 hrs by FACS; how it was run: as §1
HeLa [9] = experiment: Induction of apoptosis in human HeLa cells assessed as increase in intracellular nitric oxide level at 100 uM after 3 hrs by FACS relative to untreated control
How it was run: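 HeLa cells at 80% confluence were exposed to 100 µM for 1, 3 or 24 h and then stained with 1 µM DAF-2 for 10 min in the dark. After trypsinization, DAF-2 fluorescence was measured by flow cytometry and taken as fold versus untreated cells. At least three experiments.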

HeLa [10] = experiment: Cell cycle arrest in human HeLa cells assessed as G1 phase accumulation at 25 uM after 24 hrs by FACS; how it was run: as §3
HeLa [11] = experiment: Induction of apoptosis in human HeLa cells assessed as number of cells with decreased mitochondrial membrane potential at 100 uM after 24 hrs by measuring rhodamine 123 fluorescence intensity; parameters: scale not given: the % may be the effect or the level left; how it was run: as §2
HeLa [12] = experiment: Cell cycle arrest in human HeLa cells assessed as S phase accumulation at 25 50 after 24 hrs by FACS; how it was run: as §3
HeLa [13] = experiment: Induction of apoptosis in human HeLa cells assessed as increase p53 expression at 100 uM after 12 hrs by FACS
How it was run: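 Cells at 60% confluence were exposed to 100 µM for 0–24 h. Floating and adherent cells were fixed in 1% paraformaldehyde (15 min, 4 °C) and permeabilized in 70% EtOH. They were stained with FITC-anti-p53 monoclonal antibody for 1 h at 37 °C, then with PI/RNase. Flow cytometry gave the percentage of p53-positive cells.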

HeLa [14] = experiment: Induction of apoptosis in human HeLa cells at 100 uM after 24 hrs by TUNEL assay
How it was run: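 HeLa in DMEM/10% FCS, untreated or pretreated 1 h with listed inhibitor, then 100 µM agent (0.1% DMSO final) for 24 h. Pooled cells fixed in 1% paraformaldehyde (30 min, 4 °C), 70% EtOH (30 min, −20 °C); strand breaks labelled with TdT/fluorescein-BrdUTP (1 h, 37 °C), PI/RNase counterstain; flow cytometry, % apoptotic cells; ≥3 experiments.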

HeLa [15] = experiment: Cell cycle arrest in human HeLa cells pretreated with 5 uM cyclosporin A for 1 hr assessed as G2/M phase accumulation at 100 uM after 24 hrs by FACS; how it was run: as §1
HeLa [16] = experiment: Induction of apoptosis in human HeLa cells assessed as increase in intracellular glutathione-depleted cell population at 100 uM after 24 hrs by FACS
How it was run: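 HeLa cells at 80% confluence got fresh medium and were exposed for 24 h. Adherent and floating cells were pooled, adjusted to (1-2) × 10^6/mL and stained with 25 µM CMF-DA for 30 min at 37 °C. After washing, flow cytometry scored the percentage of GSH-negative cells. At least three experiments.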

HeLa [17] = experiment: Cell cycle arrest in human HeLa cells assessed as subG1 phase accumulation at 100 uM after 24 hrs by FACS; how it was run: as §3
HeLa [18] = experiment: Cell cycle arrest in human HeLa cells pretreated with 100 uM Boc-Asp(OMe)-fmk for 1 hr assessed as G2/M phase accumulation at 100 uM after 24 hrs by FACS; how it was run: as §1
HeLa [19] = experiment: Cell cycle arrest in human HeLa cells pretreated with 10 mM glutathione ethyl ester for 1 hr assessed as S phase accumulation at 100 uM after 24 hrs by FACS; how it was run: as §1
HeLa [20] = experiment: Induction of apoptosis in human HeLa cells assessed as increase in intracellular hydrogen peroxide level at 100 uM after 24 hrs by FACS relative to untreated control
How it was run: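 HeLa cells at 80% confluence were refed and exposed to 100 µM for 1, 3 or 24 h. They were loaded with 10 µM DCFH-DA for 30 min in the dark, trypsinized and resuspended in PBS. DCF fluorescence was measured by flow cytometry and expressed as fold versus untreated cells. At least three experiments.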

Question: With `CCCCCCCCCCCCC/C=C(/C(=O)OC)[C@@H](O)C(C)=O` [SECOKOTOMOLIDE A] as the compound, how does the Activity (HeLa [1]) read?
Answer: Its Activity is 0%.

Question: What about the “fold change (FC)” value (HeLa [2]) of the same compound?
Answer: Its value is 1.7.

Question: What about the Activity (HeLa [3]) of the same compound?
Answer: Its Activity is 42.4%.

Question: What about the Activity (HeLa [4]) of the same compound?
Answer: The Activity was 47.7%.

Question: What about the Activity (HeLa [5]) of the same compound?
Answer: Its Activity is 13.6%.

Question: What about the Activity (HeLa [6]) of the same compound?
Answer: The Activity was 28.8%.

Question: And the Activity (HeLa [7])?
Answer: The Activity was 47.7%.

Question: What about the Activity (HeLa [8]) of the same compound?
Answer: The Activity was 48.5%.

Question: What about the “fold change (FC)” value (HeLa [9]) of the same compound?
Answer: Its value is 2.1.

Question: And the Activity (HeLa [10])?
Answer: Its Activity is 55.2%.

Question: And the Activity (HeLa [11])?
Answer: The Activity was 75.1%.

Question: What about the Activity (HeLa [12]) of the same compound?
Answer: Its Activity is 20.3%.

Question: What about the Activity (HeLa [13]) of the same compound?
Answer: The Activity was 2.3%.

Question: And the Activity (HeLa [14])?
Answer: The Activity was 72.3%.

Question: What about the Activity (HeLa [15]) of the same compound?
Answer: The Activity was 38.2%.

Question: And the Activity (HeLa [16])?
Answer: Its Activity is 98%.

Question: What about the Activity (HeLa [17]) of the same compound?
Answer: The Activity was 75%.

Question: What about the Activity (HeLa [18]) of the same compound?
Answer: The Activity was 25.7%.

Question: And the Activity (HeLa [19])?
Answer: Its Activity is 8.4%.

Question: And the “fold change (FC)” value (HeLa [20])?
Answer: Its value is 3.9.
